Test results as given in ChEMBL document CHEMBL3227926, “2-Mercaptoacetamidines as gastric antisecretory agents” (J Med Chem, 1979).

How the values were obtained:
[1] = tested on: Canis familiaris; assay: Toxicity in beagle dog assessed as tachycardia administered directly into stomach via gastric cannula; type: organism-based, Canis lupus familiaris; conditions: in vivo, other
[2] = tested on: Canis familiaris; assay: Inhibition of gastrin tetrapeptide-induced gastric secretion in beagle dog at 16 mg/kg administered directly into stomach via gastric cannula measured after 2 hrs of stimulation; type: functional; conditions: Canis lupus familiaris
How it was run: (§1)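 Conscious female beagles (5-9 kg) with chronic gastric fistula. Dose in 50 mL 1% methylcellulose was put into the stomach via the cannula 1 h before gastrin tetrapeptide 64 µg/kg sc (from 640 µg/mL in 30% Me2SO); controls got vehicle. Juice was collected for 2 h. Volume was measured, titratable acid obtained by titration to pH 7 with 0.01 N NaOH, and total acid taken as volume × concentration.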

[3] = tested on: Canis familiaris; assay: Toxicity in beagle dog assessed as gastric bleeding administered directly into stomach via gastric cannula; type: organism-based, Canis lupus familiaris; conditions: in vivo, other
[4] = tested on: Canis familiaris; assay: Toxicity in beagle dog assessed as emesis administered directly into stomach via gastric cannula; type: organism-based, Canis lupus familiaris; conditions: in vivo, other
[5] = tested on: Canis familiaris; assay: Inhibition of gastrin tetrapeptide-induced gastric secretion in beagle dog at 8 mg/kg administered directly into stomach via gastric cannula measured after 2 hrs of stimulation; type: functional; conditions: Canis lupus familiaris; how it was run: as §1

Cl.N=C(CSSCC(=N)NCC12CC3CC(CC(C3)C1)C2)NCC12CC3CC(CC(C3)C1)C2
Activity [1]: Toxic | inhibition in vivo at 16 mg/kg [2]: 80% | Activity [3]: Toxic | Activity [4]: Toxic | inhibition in vivo at 8 mg/kg [5]: 62%

Cl.N=C(CS)N1CCOCC1
Activity [1]: Toxic | inhibition in vivo at 16 mg/kg [2]: 23% | Activity [3]: Toxic | Activity [4]: Toxic | inhibition in vivo at 8 mg/kg [5]: 2%

Cl.N=C(CS)NC12CC3CC(CC(C3)C1)C2
Activity [1]: Toxic | inhibition in vivo at 16 mg/kg [2]: 86% | Activity [3]: Toxic | Activity [4]: Toxic | inhibition in vivo at 8 mg/kg [5]: 61%

Cl.N=C(CS)NC1C2CC3CC(C2)CC1C3 (configuration not stated)
Activity [1]: Toxic | inhibition in vivo at 16 mg/kg [2]: 85% | Activity [3]: Toxic | Activity [4]: Toxic

Cl.N=C(CS)NCC1C2CC3CC(C2)CC1C3 (configuration not stated)
Activity [1]: Toxic | Activity [3]: Toxic | Activity [4]: Toxic | inhibition in vivo at 8 mg/kg [5]: 67%

Cl.N=C(CS)NCCCCCC12CC3CC(CC(C3)C1)C2
Activity [1]: Toxic | Activity [3]: Toxic | Activity [4]: Toxic | inhibition in vivo at 8 mg/kg [5]: 9%

Cl.N=C(N)CS
Activity [1]: Toxic | Activity [3]: Toxic | Activity [4]: Toxic | inhibition in vivo at 8 mg/kg [5]: 89%

CC(C)NC(=N)CS.Cl
Activity [1]: Toxic | Activity [3]: Toxic | Activity [4]: Toxic | inhibition in vivo at 8 mg/kg [5]: 58%

Cl.N=C(CS)NCC1CCCCC1
Activity [1]: Toxic | Activity [3]: Toxic | Activity [4]: Toxic | inhibition in vivo at 8 mg/kg [5]: 86%

Cl.N=C(CS)NCC12CCCC(CCC1)C2
Activity [1]: Toxic | inhibition in vivo at 16 mg/kg [2]: 23% | Activity [3]: Toxic | Activity [4]: Toxic | inhibition in vivo at 8 mg/kg [5]: 67%

Cl.N=C(CS)NCC1CC2C3CCC(C3)C2C1 (configuration not stated)
Activity [1]: Toxic | Activity [3]: Toxic | Activity [4]: Toxic | inhibition in vivo at 8 mg/kg [5]: 70%

Cl.N=C(CS)NCC12CCC(C(=O)O)(CC1)CC2
Activity [1]: Toxic | Activity [3]: Toxic | Activity [4]: Toxic | inhibition in vivo at 8 mg/kg [5]: 0%

Cl.N=C(CS)NCc1ccncc1
Activity [1]: Toxic | Activity [3]: Toxic | Activity [4]: Toxic | inhibition in vivo at 8 mg/kg [5]: 85%

Cl.N=C(CS)NCc1ccccn1
Activity [1]: Toxic | Activity [3]: Toxic | Activity [4]: Toxic | inhibition in vivo at 8 mg/kg [5]: 82%

Cl.N=C(CS)NC/C=C/c1ccccc1
Activity [1]: Toxic | Activity [3]: Toxic | Activity [4]: Toxic | inhibition in vivo at 8 mg/kg [5]: 53%

Cl.N=C(CS)NCC(c1ccccc1)c1ccccc1
Activity [1]: Toxic | inhibition in vivo at 16 mg/kg [2]: 60% | Activity [3]: Toxic | Activity [4]: Toxic | inhibition in vivo at 8 mg/kg [5]: 0%

Cl.N=C(CS)NC(c1ccccc1)c1ccccc1
Activity [1]: Toxic | inhibition in vivo at 16 mg/kg [2]: 82% | Activity [3]: Toxic | Activity [4]: Toxic

Cl.N=C(CS)NC(c1ccccc1)c1ccc(Cl)cc1 (configuration not stated)
Activity [1]: Toxic | inhibition in vivo at 16 mg/kg [2]: 87% | Activity [3]: Toxic | Activity [4]: Toxic

Cl.N=C(CS)NC(Cc1ccccc1)c1ccccc1 (configuration not stated)
Activity [1]: Toxic | inhibition in vivo at 16 mg/kg [2]: 84% | Activity [3]: Toxic | Activity [4]: Toxic

Cl.N=C(CS)NC1Cc2ccccc2C1
Activity [1]: Toxic | inhibition in vivo at 16 mg/kg [2]: 100% | Activity [3]: Toxic | Activity [4]: Toxic

Cl.N=C(CS)NC1CCc2ccccc21 (configuration not stated)
Activity [1]: Toxic | inhibition in vivo at 16 mg/kg [2]: 85% | Activity [3]: Toxic | Activity [4]: Toxic | inhibition in vivo at 8 mg/kg [5]: 20%

Cl.N=C(CS)NC1c2ccccc2-c2ccccc21
Activity [1]: Toxic | inhibition in vivo at 16 mg/kg [2]: 0% | Activity [3]: Toxic | Activity [4]: Toxic

Cl.N=C(CS)Nc1ccccc1
Activity [1]: Toxic | inhibition in vivo at 16 mg/kg [2]: 0% | Activity [3]: Toxic | Activity [4]: Toxic

Cl.N=C(CS)Nc1cccc2ccccc12
Activity [1]: Toxic | inhibition in vivo at 16 mg/kg [2]: 64% | Activity [3]: Toxic | Activity [4]: Toxic

Cl.N=C(CS)Nc1cccc2c1CCCC2
Activity [1]: Toxic | inhibition in vivo at 16 mg/kg [2]: 14% | Activity [3]: Toxic | Activity [4]: Toxic

CN(Cc1ccccc1)C(=N)CS.Cl
Activity [1]: Toxic | inhibition in vivo at 16 mg/kg [2]: 0% | Activity [3]: Toxic | Activity [4]: Toxic

Cl.N=C(CS)N1CC2CCC(CC2)C1
Activity [1]: Toxic | inhibition in vivo at 16 mg/kg [2]: 92% | Activity [3]: Toxic | Activity [4]: Toxic

O=C(CS)NCc1ccccc1
Activity [1]: Toxic | Activity [3]: Toxic | Activity [4]: Toxic | inhibition in vivo at 8 mg/kg [5]: 0%

O=C(CS)NC1CCCCC1
Activity [1]: Toxic | Activity [3]: Toxic | Activity [4]: Toxic | inhibition in vivo at 8 mg/kg [5]: 0%

O=C(CS)NC12CC3CC(CC(C3)C1)C2
Activity [1]: Toxic | inhibition in vivo at 16 mg/kg [2]: 58% | Activity [3]: Toxic | Activity [4]: Toxic

CC(S)C(=N)NCC(C)(C)C.Cl (configuration not stated)
Activity [1]: Toxic | inhibition in vivo at 16 mg/kg [2]: 28% | Activity [3]: Toxic | Activity [4]: Toxic | inhibition in vivo at 8 mg/kg [5]: 0%

CC(C)(C)CNC(=N)CCCS.Cl
Activity [1]: Toxic | Activity [3]: Toxic | Activity [4]: Toxic | inhibition in vivo at 8 mg/kg [5]: 11%

CC(C)(C)CNC(=N)CCSSCCC(=N)NCC(C)(C)C.Cl
Activity [1]: Toxic | inhibition in vivo at 16 mg/kg [2]: 75% | Activity [3]: Toxic | Activity [4]: Toxic | inhibition in vivo at 8 mg/kg [5]: 21%

Cl.N=C(CCSSCCC(=N)NCc1ccccc1)NCc1ccccc1
Activity [1]: Toxic | inhibition in vivo at 16 mg/kg [2]: 42% | Activity [3]: Toxic | Activity [4]: Toxic

CC(C)(C)CNC(=N)CO.Cl
Activity [1]: Toxic | inhibition in vivo at 16 mg/kg [2]: 61% | Activity [3]: Toxic | Activity [4]: Toxic | inhibition in vivo at 8 mg/kg [5]: 22%

Cl.N=C(CO)NCc1ccccc1
Activity [1]: Toxic | inhibition in vivo at 16 mg/kg [2]: 0% | Activity [3]: Toxic | Activity [4]: Toxic

CC(=N)NCc1ccccc1.Cl
Activity [1]: Toxic | inhibition in vivo at 16 mg/kg [2]: 19% | Activity [3]: Toxic | Activity [4]: Toxic

CC(=N)NC1CCCCC1
Activity [1]: Toxic | inhibition in vivo at 16 mg/kg [2]: 0% | Activity [3]: Toxic | Activity [4]: Toxic

Cl.N=C(CS)N[C@@H]1C[C@H]2CC[C@H]1C2 (relative stereo)
Activity [1]: Toxic | Activity [3]: Toxic | Activity [4]: Toxic | inhibition in vivo at 8 mg/kg [5]: 94%

CSCC(=N)NC[C@@H]1C[C@H]2CC[C@H]1C2 (relative stereo)
Activity [1]: Toxic | Activity [3]: Toxic | Activity [4]: Toxic | inhibition in vivo at 8 mg/kg [5]: 35%

Cl.N=C(CS)NC[C@@H]1C[C@H]2CC[C@H]1C2 (relative stereo; 15)
Activity [1]: Toxic | Activity [3]: Toxic | Activity [4]: Toxic
